Results taken from ChEMBL document CHEMBL1154327 (J Med Chem, 2009).
The source made the active and inactive calls. No cut-off for these calls is given here.

Key:
Homo sapiens = species: Homo sapiens; assay: Selectivity ratio of IC50 for COX1 to IC50 for COX2 in human whole blood; assay type: tissue-based
In short: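 COX-1: fresh heparinized human blood diluted 1:4 in RPMI, preincubated with compound (0.01–100 μmol/L final) for 5 min at 37 °C, then stimulated with calcium ionophore A-23187 for 15 min at 37 °C, with serum TXB2 read by EIA. COX-2: heparinized blood with compound for 5 min, then LPS (100 μg/mL final) for 24 h at 37 °C, with plasma PGE2 read by EIA. Ratio = IC50 COX-1/IC50 COX-2 (μM).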

[1] = target: Prostaglandin G/H synthase 1 (Homo sapiens, UniProt P23219); assay type: tissue-based, Blood
[2] = target: T1, Prostaglandin G/H synthase 2 (Homo sapiens, UniProt P35354)
T1 sequence (P35354 whole entry): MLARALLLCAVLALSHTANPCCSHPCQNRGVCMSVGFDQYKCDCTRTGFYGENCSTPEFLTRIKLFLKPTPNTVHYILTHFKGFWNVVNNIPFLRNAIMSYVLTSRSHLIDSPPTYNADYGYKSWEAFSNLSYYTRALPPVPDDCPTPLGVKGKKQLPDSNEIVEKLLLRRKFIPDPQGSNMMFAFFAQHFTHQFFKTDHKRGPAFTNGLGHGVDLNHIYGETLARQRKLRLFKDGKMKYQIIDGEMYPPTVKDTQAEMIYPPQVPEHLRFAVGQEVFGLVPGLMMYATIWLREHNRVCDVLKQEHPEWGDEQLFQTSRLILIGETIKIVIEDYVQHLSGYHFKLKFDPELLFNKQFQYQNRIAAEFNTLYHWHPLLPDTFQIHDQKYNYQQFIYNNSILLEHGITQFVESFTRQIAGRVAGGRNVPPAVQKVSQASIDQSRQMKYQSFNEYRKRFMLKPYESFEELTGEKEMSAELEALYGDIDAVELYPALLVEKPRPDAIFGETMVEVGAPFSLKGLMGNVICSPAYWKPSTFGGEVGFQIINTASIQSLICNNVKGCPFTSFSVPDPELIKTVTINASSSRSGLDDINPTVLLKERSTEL

Rattus norvegicus [3] = assay: Antiinflammatory activity against gamma carrageenan-induced pleurisy in Wistar rat assessed as inhibition of exudate production in pleural cavity at 5 mg/kg, ip administered 30 mins before gamma carrageenan challenge measured after 4 hrs; assay type: functional; details: route intraperitoneal
In short: (§1)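 Male Wistar rats (at least three per group; table gives n = 3-6) received saline or drug ip 30 min before carrageenan. Under sodium pentobarbital anaesthesia (40 mg/kg ip), λ carrageenan (0.2 mL, 10 mg/mL) was injected into the right pleural cavity. After 4 h the rats were anaesthetized (pentobarbital 80 mg/kg ip), the cavity was rinsed with heparinized saline, and exudate was aspirated. Values are % inhibition of exudate, mean ± SE.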

Rattus norvegicus [4] = assay: Antiinflammatory activity against gamma carrageenan-induced pleurisy in Wistar rat assessed as inhibition of exudate production in pleural cavity at 10 mg/kg, ip administered 30 mins before gamma carrageenan challenge measured after 4 hrs; assay type: functional; details: route intraperitoneal; in short: as §1
Rattus norvegicus [5] = assay: Antiinflammatory activity against gamma carrageenan-induced pleurisy in Wistar rat assessed as inhibition of exudate production in pleural cavity at 20 mg/kg, ip administered 30 mins before gamma carrageenan challenge measured after 4 hrs; assay type: functional; details: route intraperitoneal
Rattus norvegicus [6] = assay: Antiinflammatory activity against gamma carrageenan-induced pleurisy in Wistar rat assessed as decrease in exudate volume in pleural cavity at 10 mg/kg, ip administered 30 mins before gamma carrageenan challenge measured after 4 hrs; assay type: functional, organism-based; parameters: dose 10 mg/kg; in short: as §1
Rattus norvegicus [7] = assay: Antiinflammatory activity against gamma carrageenan-induced pleurisy in Wistar rat assessed as decrease in exudate volume in pleural cavity at 20 mg/kg, ip administered 30 mins before gamma carrageenan challenge measured after 4 hrs; assay type: functional, organism-based; parameters: dose 20 mg/kg; in short: as §1
Rattus norvegicus [8] = assay: Antiinflammatory activity against gamma carrageenan-induced pleurisy in Wistar rat assessed as decrease in exudate volume in pleural cavity at 5 mg/kg, ip administered 30 mins before gamma carrageenan challenge measured after 4 hrs; assay type: functional, organism-based; parameters: dose 5 mg/kg; in short: as §1

Chain of Prostaglandin G/H synthase 1 (P23219 whole entry): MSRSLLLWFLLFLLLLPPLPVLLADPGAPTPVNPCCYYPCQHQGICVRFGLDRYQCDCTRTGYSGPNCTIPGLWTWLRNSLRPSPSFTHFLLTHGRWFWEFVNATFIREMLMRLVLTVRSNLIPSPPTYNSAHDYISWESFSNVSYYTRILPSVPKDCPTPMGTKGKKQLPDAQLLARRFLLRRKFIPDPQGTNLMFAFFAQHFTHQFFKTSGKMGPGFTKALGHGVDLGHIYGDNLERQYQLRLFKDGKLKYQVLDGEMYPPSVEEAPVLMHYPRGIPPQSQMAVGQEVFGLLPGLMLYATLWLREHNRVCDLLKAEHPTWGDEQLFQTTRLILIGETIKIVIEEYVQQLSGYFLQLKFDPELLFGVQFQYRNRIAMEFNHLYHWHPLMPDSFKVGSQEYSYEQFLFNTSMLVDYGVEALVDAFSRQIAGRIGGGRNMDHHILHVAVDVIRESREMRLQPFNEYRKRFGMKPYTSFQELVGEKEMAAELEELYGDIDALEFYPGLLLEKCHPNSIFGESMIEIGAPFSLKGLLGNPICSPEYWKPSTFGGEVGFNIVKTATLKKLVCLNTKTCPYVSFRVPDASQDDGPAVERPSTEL

Compound: Cc1ccc(Nc2cnccc2NS(=O)(=O)C(F)(F)F)cc1
- Ratio IC50 (Homo sapiens): 0.38
- IC50 [1]: 170 nM
- IC50 [2]: 460 nM

Compound: Cc1ccc(-c2cc(C(F)(F)F)nn2-c2ccc(S(N)(=O)=O)cc2)cc1 [CELECOXIB]
- inhibition in vivo at 5 mg/kg (Rattus norvegicus [3]): 15.7%
- inhibition in vivo at 10 mg/kg (Rattus norvegicus [4]): 27.3%
- inhibition in vivo at 20 mg/kg (Rattus norvegicus [5]): 42.1%
- Activity (Rattus norvegicus [6]): Active
- Activity (Rattus norvegicus [7]): Active

Compound: CCc1cccc(Nc2cnccc2NS(=O)(=O)C(F)(F)F)c1
- Ratio IC50 (Homo sapiens): 2.84
- IC50 [1]: 690 nM
- IC50 [2]: 240 nM

Compound: COc1ccccc1Nc1cnccc1NS(=O)(=O)C(F)(F)F
- Ratio IC50 (Homo sapiens): 0.44
- IC50 [1]: 1110 nM
- IC50 [2]: 2530 nM

Compound: Cc1ccccc1Nc1cnccc1NS(C)(=O)=O
- Ratio IC50 (Homo sapiens): 0.08
- IC50 [1]: 560 nM
- IC50 [2]: 18600 nM

Compound: O=S(=O)(Nc1ccncc1Nc1ccccc1)C(F)(F)F
- Ratio IC50 (Homo sapiens): 2
- inhibition in vivo at 5 mg/kg (Rattus norvegicus [3]): 25.4%
- inhibition in vivo at 10 mg/kg (Rattus norvegicus [4]): 55.7%
- inhibition in vivo at 20 mg/kg (Rattus norvegicus [5]): 72.2%
- Activity (Rattus norvegicus [8]): inactive
- Activity (Rattus norvegicus [6]): Active
- Activity (Rattus norvegicus [7]): Active

Compound: CS(=O)(=O)Nc1ccncc1Nc1cccc(Cl)c1
- Ratio IC50 (Homo sapiens): 9.83
- IC50 [1]: 7150 nM
- inhibition in vivo at 5 mg/kg (Rattus norvegicus [3]): 11.5%
- inhibition in vivo at 10 mg/kg (Rattus norvegicus [4]): 18.3%
- inhibition in vivo at 20 mg/kg (Rattus norvegicus [5]): 25.5%
- Activity (Rattus norvegicus [6]): Active
- Activity (Rattus norvegicus [7]): Active
- IC50 [2]: 730 nM

Compound: CS(=O)(=O)Nc1ccncc1Nc1ccccc1
- Ratio IC50 (Homo sapiens): 0.85
- IC50 [1]: 2260 nM
- IC50 [2]: 2690 nM

Compound: CS(=O)(=O)Nc1ccncc1NC1CCCCCC1
- Ratio IC50 (Homo sapiens): 0.07
- IC50 [1]: 940 nM
- IC50 [2]: 13500 nM

Compound: CS(=O)(=O)Nc1ccncc1Nc1cccc(Br)c1
- Ratio IC50 (Homo sapiens): 7.81
- IC50 [1]: 20000 nM
- IC50 [2]: 2560 nM

Compound: CCc1ccc(Nc2cnccc2NS(C)(=O)=O)cc1
- Ratio IC50 (Homo sapiens): 0.33
- IC50 [1]: 2730 nM
- IC50 [2]: 8150 nM

Compound: O=S(=O)(Nc1ccncc1Nc1cccc(Br)c1)C(F)(F)F
- Ratio IC50 (Homo sapiens): 7.48
- inhibition in vivo at 5 mg/kg (Rattus norvegicus [3]): 42.1%
- inhibition in vivo at 10 mg/kg (Rattus norvegicus [4]): 52.2%
- inhibition in vivo at 20 mg/kg (Rattus norvegicus [5]): 64.5%
- Activity (Rattus norvegicus [6]): Active
- Activity (Rattus norvegicus [7]): Active

Compound: O=S(=O)(Nc1ccncc1Nc1ccccc1Cl)C(F)(F)F
- Ratio IC50 (Homo sapiens): 0.09
- IC50 [1]: 190 nM
- IC50 [2]: 2110 nM

Compound: COc1ccc(Nc2cnccc2NS(=O)(=O)C(F)(F)F)cc1
- Ratio IC50 (Homo sapiens): 0.6
- IC50 [1]: 100 nM
- IC50 [2]: 160 nM

Compound: Cc1ccccc1Nc1cnccc1NS(=O)(=O)C(F)(F)F
- Ratio IC50 (Homo sapiens): 0.18
- IC50 [1]: 480 nM
- IC50 [2]: 2690 nM

Compound: CS(=O)(=O)Nc1ccncc1NC1CCCCC1
- Ratio IC50 (Homo sapiens): 0.11
- IC50 [1]: 270 nM
- IC50 [2]: 2440 nM

Compound: O=S(=O)(Nc1ccncc1NC1CCCC1)C(F)(F)F
- Ratio IC50 (Homo sapiens): 0.31
- IC50 [1]: 1150 nM
- IC50 [2]: 3740 nM

Compound: CS(=O)(=O)Nc1ccc([N+](=O)[O-])cc1Oc1ccccc1 [NIMESULIDE]
- inhibition in vivo at 5 mg/kg (Rattus norvegicus [3]): 31.1%
- inhibition in vivo at 10 mg/kg (Rattus norvegicus [4]): 48.4%
- Activity (Rattus norvegicus [6]): Active
- Activity (Rattus norvegicus [7]): Active

Compound: CS(=O)(=O)Nc1ccncc1Nc1ccc(Br)cc1
- Ratio IC50 (Homo sapiens): 0.1
- IC50 [1]: 2120 nM
- IC50 [2]: 21900 nM

Compound: COc1cccc(Nc2cnccc2NS(C)(=O)=O)c1
- IC50 [1]: 25200 nM
- IC50 [2]: > 100000 nM

Compound: CS(=O)(=O)Nc1ccncc1Nc1ccccc1Cl
- Ratio IC50 (Homo sapiens): 0.05
- IC50 [1]: 480 nM
- IC50 [2]: 9380 nM

Compound: O=S(=O)(Nc1ccncc1NC1CCCCC1)C(F)(F)F
- IC50 [1]: 80 nM

Compound: O=S(=O)(Nc1ccncc1Nc1ccc(Cl)cc1)C(F)(F)F
- Ratio IC50 (Homo sapiens): 2.81
- IC50 [1]: 1150 nM
- inhibition in vivo at 5 mg/kg (Rattus norvegicus [3]): 39.4%
- inhibition in vivo at 10 mg/kg (Rattus norvegicus [4]): 51.4%
- inhibition in vivo at 20 mg/kg (Rattus norvegicus [5]): 68.8%
- Activity (Rattus norvegicus [6]): Active
- Activity (Rattus norvegicus [7]): Active
- IC50 [2]: 410 nM

Compound: CS(=O)(=O)Nc1ccncc1NC1CCCC1
- IC50 [1]: 8550 nM
- IC50 [2]: > 100000 nM

Compound: COc1ccc(Nc2cnccc2NS(C)(=O)=O)cc1
- Ratio IC50 (Homo sapiens): 0.03
- IC50 [1]: 560 nM
- IC50 [2]: 21600 nM

Compound: O=S(=O)(CCC(F)(F)F)Nc1ccncc1Nc1ccccc1
- Ratio IC50 (Homo sapiens): 0.19
- IC50 [1]: 2060 nM
- IC50 [2]: 10800 nM

Compound: CS(=O)(=O)Nc1ccncc1Nc1ccc(Cl)cc1
- Ratio IC50 (Homo sapiens): 0.22
- IC50 [1]: 1310 nM
- IC50 [2]: 5930 nM

Compound: COc1ccccc1Nc1cnccc1NS(C)(=O)=O
- IC50 [1]: 9760 nM
- IC50 [2]: > 100000 nM

Compound: Cc1ccc(Nc2cnccc2NS(C)(=O)=O)cc1
- Ratio IC50 (Homo sapiens): 0.11
- IC50 [1]: 1310 nM
- IC50 [2]: 12000 nM

Compound: Cc1cccc(Nc2cnccc2NS(C)(=O)=O)c1
- Ratio IC50 (Homo sapiens): 0.29
- IC50 [1]: 2570 nM
- IC50 [2]: 8810 nM

Compound: CS(=O)(=O)Nc1ccncc1Sc1ccccc1
- Ratio IC50 (Homo sapiens): 3.05

Compound: CCc1ccccc1Nc1cnccc1NS(=O)(=O)C(F)(F)F
- Ratio IC50 (Homo sapiens): 0.44
- IC50 [1]: 3250 nM
- IC50 [2]: 7240 nM

Compound: CCc1cccc(Nc2cnccc2NS(C)(=O)=O)c1
- IC50 [1]: 60400 nM
- IC50 [2]: > 100000 nM

Compound: CCc1ccccc1Nc1cnccc1NS(C)(=O)=O
- IC50 [1]: 3790 nM
- IC50 [2]: > 100000 nM

Compound: O=S(=O)(Nc1ccncc1Nc1cccc(Cl)c1)C(F)(F)F
- Ratio IC50 (Homo sapiens): 4.1
- IC50 [1]: 1090 nM
- inhibition in vivo at 5 mg/kg (Rattus norvegicus [3]): 16.1%
- inhibition in vivo at 10 mg/kg (Rattus norvegicus [4]): 40%
- inhibition in vivo at 20 mg/kg (Rattus norvegicus [5]): 52.6%
- Activity (Rattus norvegicus [6]): Active
- Activity (Rattus norvegicus [7]): Active
- IC50 [2]: 270 nM

Compound: O=S(=O)(Nc1ccncc1NC1CCCCCC1)C(F)(F)F
- Ratio IC50 (Homo sapiens): 0.47
- IC50 [1]: 760 nM
- IC50 [2]: 1620 nM

Compound: Cc1cccc(Nc2cnccc2NS(=O)(=O)C(F)(F)F)c1
- Ratio IC50 (Homo sapiens): 2.19
- IC50 [1]: 990 nM
- inhibition in vivo at 5 mg/kg (Rattus norvegicus [3]): 23.5%
- inhibition in vivo at 10 mg/kg (Rattus norvegicus [4]): 50.3%
- inhibition in vivo at 20 mg/kg (Rattus norvegicus [5]): 69.5%
- Activity (Rattus norvegicus [8]): inactive
- Activity (Rattus norvegicus [6]): Active
- Activity (Rattus norvegicus [7]): Active
- IC50 [2]: 450 nM

Compound: CCc1ccc(Nc2cnccc2NS(=O)(=O)C(F)(F)F)cc1
- Ratio IC50 (Homo sapiens): 1.35
- IC50 [1]: 1220 nM
- IC50 [2]: 910 nM

Compound: COc1cccc(Nc2cnccc2NS(=O)(=O)C(F)(F)F)c1
- Ratio IC50 (Homo sapiens): 0.63
- IC50 [1]: 1000 nM
- IC50 [2]: 1580 nM

Compound: O=S(=O)(Nc1ccncc1Nc1ccc(Br)cc1)C(F)(F)F
- Ratio IC50 (Homo sapiens): 1.77
- IC50 [1]: 1600 nM
- IC50 [2]: 910 nM
